Drawing on ChEMBL document CHEMBL4396917, “Synthesis and biological evaluation of novel benzylidene-succinimide derivatives as noncytotoxic antiangiogenic inhibitors with anticolorectal cancer activity in vivo” (Eur J Med Chem, 2019), this text covers IC50 and Activity for 31 compounds.

The subject of one assay is HCT-116. Description: Cytotoxicity against human HCT116 cells assessed as reduction in cell growth after 72 hrs by MTT assay. The format is cell-based. The conditions noted are these: HCT-116, 72 h. (Tetrazolium dyes change colour on reduction, which living cells bring about.)
The next assay deals with NCM460. The experiment in a line: Cytotoxicity against human NCM460 cells assessed as reduction in cell growth after 72 hrs by MTT assay. To be noted: NCM460, 72 h. The format is cell-based.
For another assay, the system named is SW480. Description: Cytotoxicity against human SW480 cells assessed as reduction in cell growth after 72 hrs by MTT assay. The format is cell-based. To be noted: SW480, 72 h.
Assay [1] deals with Chorioallantoic membrane. The experiment in a line: Antiangiogenic activity in Leghorn chicken fertilized egg chorioallantoic membrane at 10 nM/egg measured after 48 hrs by CAM assay. The format is functional, tissue-based. To be noted: Gallus gallus. Put shortly:
(§1)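 Fertile Leghorn eggs incubated at 37.8°C, 40% humidity; window opened on day 7; compound, sunitinib or 0.9% NaCl mixed with DMSO applied on filter paper onto CAM; 48 h incubation, methanol fixation, photography; nascent vessels counted.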

Assay [2] concerns Chorioallantoic membrane. Description: Antiangiogenic activity in Leghorn chicken fertilized egg chorioallantoic membrane measured after 48 hrs by CAM assay. Type of assay: functional, tissue-based. The conditions noted are these: Gallus gallus. Summed up:
as §1

In assay [3] the test system is HUVEC. The experiment in a line: Antiangiogenic activity against HUVEC assessed as inhibition of cell proliferation measured […] by MTT assay. Type of assay: functional, cell-based. The conditions noted are these: Homo sapiens, 0.5 h.
Assay [4] relates to HUVEC. The experiment in a line: Antiangiogenic activity against VEGF-induced HUVEC assessed as inhibition of cell proliferation preincubated for 30 mins followed by VEGF addition measured after 24 hrs by MTT assay. The format is functional, cell-based. The conditions noted are these: Homo sapiens. Put shortly: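 HUVECs seeded 24 h, starved 16 h in M200 with 2% FBS, pretreated 30 min with compound at 0.1, 1, 10, 20 or 40 μM, then stimulated with VEGF (25 ng/mL) for 24 h; viability read by MTT; IC50 determined.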

For a further assay, the system named is Mus musculus. The experiment in a line: Antiangiogenic activity in Matrigel plug angiogenic Balb/c mouse model assessed as impaired vascularization by measuring loss of red colour in VEGF-supplemented matrigel at 20 to 60 mg/kg, sc measured after 15 days. The format is functional, organism-based. Summed up:
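Balb/c nude mice (6–8 weeks), three groups, injected subcutaneously with 400 μL Matrigel alone or with VEGF (250 ng/mL) and/or compound; after 15 days plugs removed, weighed and photographed.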

Activity calls are given as the source filed them. No cut-off for these calls is given here.

`Cc1ccc(NC(=O)c2cccc(/C=C3\CC(=O)N(c4ccccc4)C3=O)c2)cc1`: the IC50 with HCT-116, with NCM460 and with SW480 was greater than 100 µM throughout.

Consider `O=C(NC1CCCCC1)c1cccc(/C=C2\CC(=O)N(c3ccccc3)C2=O)c1`, for which, in the assay with Chorioallantoic membrane [1], the result was Active. The IC50 in the assay on HCT-116, in the assay on NCM460 and in the assay on SW480 was greater than 100 µM in each case.

For the compound `COc1ccc(OC)c(NC(=O)c2cccc(/C=C3\CC(=O)N(c4ccccc4)C3=O)c2)c1`, the IC50 with HCT-116, in the assay with NCM460 and in the assay on SW480 was greater than 100 µM each time.

As to `Cc1ccc(N2C(=O)C/C(=C\c3cccc(C(=O)Nc4cccc(F)c4)c3)C2=O)cc1`, the values for the IC50 in the assay with HCT-116, with NCM460 and with SW480 were greater than 100 µM, greater than 100 µM and 96.9 µM, respectively.

On to `Cc1ccc(N2C(=O)C/C(=C\c3cccc(C(=O)Nc4ccc(Cl)cc4)c3)C2=O)cc1`, for which the concentration for half-maximal inhibition (IC50) with HCT-116, in the assay on NCM460 and in the assay on SW480 was greater than 100 µM in each case.

`O=C(c1cccc(/C=C2\CC(=O)N(c3ccccc3)C2=O)c1)N1CCCC1`: the outcome with Chorioallantoic membrane [1] was Active. Further, the IC50 in the assay with HCT-116, with NCM460 and in the assay on SW480 was greater than 100 µM throughout.

Turning to `CCOc1ccc(NC(=O)c2cccc(/C=C3\CC(=O)N(c4ccccc4)C3=O)c2)cc1`, the results for the IC50 in the assay with HCT-116, in the assay with NCM460 and with SW480 were 84.8 µM, greater than 100 µM and 91.5 µM, respectively.

Take `Cc1cccc(NC(=O)c2cccc(/C=C3\CC(=O)N(c4ccccc4)C3=O)c2)c1`: the IC50 with HCT-116, with NCM460 and in the assay with SW480 was greater than 100 µM each time.

On to `CCN(CC)CCNC(=O)c1c(C)[nH]c(/C=C2\C(=O)Nc3ccc(F)cc32)c1C` [SUNITINIB], for which the result with Chorioallantoic membrane [2] was Active. Moreover, the IC50 (in general, the point on the concentration scale where inhibition reaches its midpoint) in the assay with HUVEC [3] came to 6.46 µM; with HUVEC [4] it was 3.63 µM.

Turning to `CCCCN1C(=O)C/C(=C\c2cccc(C(=O)Nc3cccc(CC)c3)c2)C1=O`, the figures for the IC50 in the assay with HCT-116, with NCM460 and with SW480 were 75.3 µM, greater than 100 µM and 83.2 µM, respectively.

In the case of `CCc1cccc(NC(=O)c2cccc(/C=C3\CC(=O)N(c4ccccc4)C3=O)c2)c1`, the figures for the IC50 in the assay on HCT-116, with NCM460 and with SW480 were 81.2 µM, greater than 100 µM and 88.6 µM, respectively.

As to `O=C(Nc1ccc(Cl)cc1)c1cccc(/C=C2\CC(=O)N(c3ccccc3)C2=O)c1`, the outcome with Chorioallantoic membrane [1] was Active. For the same compound, the IC50 in the assay on HCT-116, in the assay with NCM460 and in the assay with SW480 was greater than 100 µM in each case.

As for `Cc1ccc(NC(=O)c2cccc(/C=C3\CC(=O)N(c4ccccc4)C3=O)c2)cc1C`, the IC50 in the assay on HCT-116, in the assay on NCM460 and with SW480 was greater than 100 µM throughout.

Consider `CCc1ccc(NC(=O)c2cccc(/C=C3\CC(=O)N(c4ccccc4)C3=O)c2)cc1`, for which the half-inhibitory concentration (IC50) with HCT-116, in the assay on NCM460 and in the assay with SW480 was greater than 100 µM each time.

Turning to `CCOc1ccc(NC(=O)c2cccc(/C=C3\CC(=O)N(Cc4ccccc4)C3=O)c2)cc1`, the half-inhibitory concentration (IC50) in the assay with HCT-116 is 41.7 µM; with NCM460, greater than 100 µM; in the assay on SW480, 73.2 µM.

Take `COc1ccc(NC(=O)c2cccc(/C=C3\CC(=O)N(c4ccccc4)C3=O)c2)cc1`: in the assay on Chorioallantoic membrane [1], the result was Active. Further, the half-maximal inhibitory concentration (IC50) with HCT-116, in the assay with NCM460 and in the assay with SW480 was greater than 100 µM in each case.

`O=C(c1cccc(/C=C2\CC(=O)N(c3ccccc3)C2=O)c1)N1CCOCC1`: in the assay with Chorioallantoic membrane [1], the result was Active. The IC50 in the assay on HCT-116, in the assay with NCM460 and in the assay with SW480 was greater than 100 µM in each case.

For the compound `COc1cc(NC(=O)c2cccc(/C=C3\CC(=O)N(c4ccccc4)C3=O)c2)cc(OC)c1OC`, the IC50 in the assay with HCT-116, in the assay with NCM460 and in the assay with SW480 was greater than 100 µM throughout.

As for `CCc1cccc(NC(=O)c2cccc(/C=C3\CC(=O)N(c4ccc(C)cc4)C3=O)c2)c1`, the values for the IC50 in the assay on HCT-116, in the assay with NCM460 and in the assay with SW480 were 41.5 µM, greater than 100 µM and 65.3 µM, respectively.

As for `O=C(Nc1cccc(F)c1)c1cccc(/C=C2\CC(=O)N(c3ccccc3)C2=O)c1`, the half-maximal inhibitory concentration (IC50) with HCT-116, in the assay on NCM460 and in the assay with SW480 was greater than 100 µM in each case.

Consider `O=C(Nc1ccc(F)cc1)c1cccc(/C=C2\CC(=O)N(c3ccccc3)C2=O)c1`, for which the 50% inhibitory concentration (IC50) in the assay with HCT-116, in the assay with NCM460 and in the assay on SW480 was greater than 100 µM in each case.

Turning to `O=C(Nc1ccccc1)c1cccc(/C=C2\CC(=O)N(c3ccccc3)C2=O)c1`, the IC50 with HCT-116, in the assay with NCM460 and with SW480 was greater than 100 µM in each case.

Regarding `CCCCCN1C(=O)C/C(=C\c2cccc(C(=O)Nc3ccc(OC)cc3)c2)C1=O`, the IC50 in the assay with HCT-116, in the assay with NCM460 and in the assay with SW480 was greater than 100 µM throughout.

Consider `COc1ccc(NC(=O)c2cccc(/C=C3\CC(=O)N(c4ccccc4)C3=O)c2)c(C)c1`, for which the IC50 in the assay on HCT-116, with NCM460 and in the assay with SW480 was greater than 100 µM in each case.

Turning to `O=C(NCc1ccccc1)c1cccc(/C=C2\CC(=O)N(c3ccccc3)C2=O)c1`, in the assay with Chorioallantoic membrane [1], the outcome was Active. The IC50 in the assay with HCT-116, in the assay with NCM460 and with SW480 was greater than 100 µM each time.

As for `CSc1cccc(NC(=O)c2cccc(/C=C3\CC(=O)N(c4ccccc4)C3=O)c2)c1`, the 50% inhibitory concentration (IC50) is 65.2 µM in the assay on HCT-116, greater than 100 µM in the assay with NCM460 and 74.3 µM with SW480.

For the compound `CCc1cccc(NC(=O)c2cccc(/C=C3\CC(=O)N(Cc4ccccc4)C3=O)c2)c1`, the IC50 in the assay on HCT-116 was 80.6 µM; in the assay on NCM460, greater than 100 µM; with SW480, 91.5 µM.

Turning to `COc1ccc(NC(=O)c2cccc(CC3CC(=O)N(c4ccc(C)cc4)C3=O)c2)cc1` (stereo not given), the IC50 in the assay with HCT-116, in the assay with NCM460 and in the assay on SW480 was greater than 100 µM in each case. Moreover, the outcome with Mus musculus was Active.

In the case of `O=C(Nc1ccc(OC(F)F)cc1)c1cccc(/C=C2\CC(=O)N(c3ccccc3)C2=O)c1`, the IC50 with HCT-116, with NCM460 and with SW480 was greater than 100 µM in each case.

Consider `CCCCNC(=O)c1cccc(/C=C2\CC(=O)N(Cc3ccccc3)C2=O)c1`, for which the IC50 is 95 µM in the assay on HCT-116, greater than 100 µM with NCM460 and greater than 100 µM with SW480.

Consider `O=C(Nc1ccc(Cl)cc1)c1cccc(/C=C2\CC(=O)N(Cc3ccccc3)C2=O)c1`, for which the IC50 with HCT-116, with NCM460 and in the assay on SW480 was greater than 100 µM in each case.
